From ChEMBL document CHEMBL2010714, “Radical-regulating and antiviral properties of ascorbic acid and its derivatives” (Bioorg Med Chem Lett, 2012)

Columns and labels:
[1] = Cytotoxicity against human RD cells assessed maximun non-toxic concentration; type: cell-based
How it was run: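 Maximum non-toxic concentration determined in uninfected human RD cell culture after 72 h incubation with compound.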

[2] = tested on: Human alphaherpesvirus 1; test: Antiviral activity against Herpes simplex virus type 1 infected in human RD cells assessed as inhibition of virus-induced cytopathic effect; type: functional, organism-based; settings: Human alphaherpesvirus 1, RD
How it was run: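 Human RD cells infected with HSV-1. Cytopathic-effect method. Activity criterion: reduction in virus titer with test compound versus untreated infected control. EC50 and EC90 taken as concentrations suppressing virus replication by 50% and 90%. Maximum non-toxic concentration determined separately in uninfected cultures after 72 h incubation.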

[3] = Selectivity ratio of MNTD for human RD cells to EC50 for HSV1; type: ADME, cell-based
How it was run: (§1)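 HSV-1-infected human RD cells were assessed by cytopathic effect. Virus titer reduction relative to untreated control gave concentrations suppressing replication by 50% and 90% (EC50, EC90). Maximum non-toxic concentration was found in uninfected RD cells after 72 h. The ratio divides MNTC by EC50 or EC90.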

[4] = Selectivity ratio of MNTD for human RD cells to EC90 for HSV1; type: ADME, cell-based; how it was run: as §1

SMILES | MNTC [1] [mM] | EC50 [2] [µM] | EC90 [2] [µM] | selectivity ratio [3] | selectivity ratio [4]
COC1=C(OC)[C@@H]([C@@H](O)CO)OC1=O | 1.96 | 1810 | 3280 | 1.1 | 0.6
CCCCCCCCCCCCCCCC(=O)OC[C@H](O)[C@H]1OC(=O)C(O)=C1O [ASCORBYL PALMITATE] | 0.24 | > 240 | – | < 1 | –
O=C1O[C@H]([C@@H](O)CO)C(O)=C1O [ASCORBIC ACID] | 2.27 | > 2270 | – | < 1 | –
COC1=C(OC)[C@@H]([C@@H]2COC(C)(C)O2)OC1=O | 1.64 | > 1640 | – | < 1 | –
CCCCCCCCCCCCCCCC(=O)OC[C@H](O)[C@H]1OC(=O)C(O[C@H]2O[C@H](CO)[C@@H](O)[C@H](O)[C@H]2O)=C1O | 0.0868 | 4.5 | 6.2 | 19.2 | 13.9
O=C1O[C@H]([C@@H](O)CO)C(O)=C1O[C@H]1O[C@H](CO)[C@@H](O)[C@H](O)[C@H]1O | 1.18 | 16.3 | 26.9 | 72.7 | 43.9
